In ChEMBL document CHEMBL1221392, “Synthesis and cytotoxic potential of heterocyclic cyclohexanone analogues of curcumin” (Bioorg Med Chem, 2010):
The source made the active and inactive calls. The calls are words filed in the database; no cut-off is given here.

How the values were obtained:
[1] = Inhibition of NF-kappaB activation in human K562 cells; assay type: cell-based
How it was run: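 K562 cells electroporated with 5 µg each of a 5× NF-κB-site firefly luciferase reporter and a Renilla phRG-TK plasmid per 2.5 × 10⁶ cells. After 24 h they were resuspended at 1 × 10⁶/ml in RPMI 1640 with 0.1% FCS. Cells were then incubated 30 min before a concentration series was added. Read-out by dual luciferase; IC₅₀ reported.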

MDA-MB-231 [2] = assay: Cytotoxicity against human MDA-MB-231 cells after 5 days by SRB assay; conditions: MDA-MB-231, 5 days
MDA-MB-231 [3] = assay: Induction of apoptosis in human MDA-MB-231 cells assessed as increase in number of apoptotic cells at 2 to 3 uM after 18 hrs by FACScalibur flow cytometry; assay type: functional
MDA-MB-231 [4] = assay: Induction of apoptosis in human MDA-MB-231 cells assessed as increase in number of apoptotic cells at 2 to 3 uM after 36 hrs by FACScalibur flow cytometry; assay type: functional
SK-BR-3 = assay: Cytotoxicity against human SKBR3 cells after 5 days by SRB assay; conditions: SK-BR-3, 5 days
MDA-MB-468 = assay: Cytotoxicity against human MDA-MB-468 cells after 5 days by SRB assay; conditions: MDA-MB-468, 5 days
MDA-MB-231 [5] = assay: Induction of apoptosis in human MDA-MB-231 cells assessed as increase in number of apoptotic cells at 2 uM by FACScalibur flow cytometry; assay type: functional, cell-based
How it was run: (§1)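 Cells seeded at 2 × 10⁵/well in DMEM/HamF12 with 5% FBS and antibiotics, then treated for 12, 18, 24 or 36 h against a 0.1% DMSO vehicle. Staining was Annexin-V-FLUOS/propidium iodide, read by flow cytometry, as apoptotic cells % of total. Mean ± SEM from three independent experiments in triplicate, two-way ANOVA with Bonferroni post-test.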

MDA-MB-231 [6] = assay: Induction of apoptosis in human MDA-MB-231 cells assessed as increase in number of apoptotic cells at 1 uM by FACScalibur flow cytometry; assay type: functional, cell-based; how it was run: as §1

| Compound | IC50 [1] [µM] | EC50 (MDA-MB-231 [2]) [µM] | further results |
| --- | --- | --- | --- |
| CN1C/C(=C\c2cccs2)C(=O)/C(=C/c2cccs2)C1 | > 200 | > 30 | – |
| COc1cc(/C=C/C(=O)CC(=O)/C=C/c2ccc(O)c(OC)c2)ccc1O [CURCUMIN] | 15 | 7.6 | IC50 (SK-BR-3): 2400 nM; EC50 (MDA-MB-468): 9700 nM |
| CN1C2CCC1/C(=C\c1cccnc1)C(=O)/C2=C/c1cccnc1 | 4 | 12.9 | – |
| O=C1/C(=C/c2cccnc2F)CCC/C1=C\c1cccnc1F | 3.8 | 3.2 | – |
| COc1cc(/C=C2\CCC/C(=C\c3cc(OC)c(OC)c(OC)c3)C2=O)cc(OC)c1OC | – | > 30 | – |
| CN1C/C(=C\c2ccncc2)C(=O)/C(=C/c2ccncc2)C1 | 1 | 0.8 | Activity (MDA-MB-231 [5]): Active; IC50 (SK-BR-3): 600 nM; EC50 (MDA-MB-468): 500 nM |
| O=C1/C(=C/c2cccs2)CCC/C1=C\c1cccs1 [TENYLIDONE] | > 200 | > 30 | – |
| Cn1ccnc1/C=C1\CCC/C(=C\c2nccn2C)C1=O | 48 | 1.9 | – |
| CN1C/C(=C\c2nccn2C)C(=O)/C(=C/c2nccn2C)C1 | 47 | > 30 | – |
| CN1C2CCC1/C(=C\c1ccncc1)C(=O)/C2=C/c1ccncc1 | 1.5 | 1.1 | IC50 (SK-BR-3): 700 nM; EC50 (MDA-MB-468): 600 nM |
| COc1cc(/C=C2/C(=O)/C(=C/c3cc(OC)c(OC)c(OC)c3)C3CCC2N3C)cc(OC)c1OC | > 200 | > 30 | – |
| COc1cc(F)c(/C=C2\CN(C)C/C(=C\c3cc(OC)c(OC)cc3F)C2=O)cc1OC | 4 | 3.8 | – |
| O=C1/C(=C/c2cccnc2)CCC/C1=C\c1cccnc1 | 2.5 | 1.5 | Activity (MDA-MB-231 [3]): <20% |
| O=C1/C(=C/c2cccnc2)CC/C1=C\c1cccnc1 | 34 | 8.6 | – |
| COc1cc(/C=C2\CN(C)C/C(=C\c3cc(OC)c(OC)c(OC)c3)C2=O)cc(OC)c1OC | 0.9 | 0.3 | Activity (MDA-MB-231 [6]): Active; IC50 (SK-BR-3): 400 nM; EC50 (MDA-MB-468): 300 nM |

Now from value to compound, other results behind:

| IC50 [1] [µM] | Compound | EC50 (MDA-MB-231 [2]) [µM] | further results |
| --- | --- | --- | --- |
| 2.5 | O=C1/C(=C/c2ccncc2)CCC/C1=C\c1ccncc1 | 1.1 | Activity (MDA-MB-231 [3]): <20%; Activity (MDA-MB-231 [4]): 40%; IC50 (SK-BR-3): 200 nM; EC50 (MDA-MB-468): 1900 nM |
| > 200 | COc1ccc(OC)c(/C=C2\CCC/C(=C\c3cc(OC)ccc3OC)C2=O)c1 | > 10 | – |
| 10 | COc1cc(/C=C2\CCC/C(=C\c3ccc(O)c(OC)c3)C2=O)ccc1O [CYCLOVALONE] | 2.6 | – |
| > 200 | Cn1cccc1/C=C1\CCC/C(=C\c2cccn2C)C1=O | > 30 | – |
| 2.2 | O=C1/C(=C/c2ccnc(F)c2)CCC/C1=C\c1ccnc(F)c1 | 3.3 | – |
| 0.8 | CN1C/C(=C\c2cccnc2)C(=O)/C(=C/c2cccnc2)C1 | 2.1 | – |
| 6.3 | COc1ccc(OC)c(/C=C2\CN(C)C/C(=C\c3cc(OC)ccc3OC)C2=O)c1 | 1.1 | IC50 (SK-BR-3): 1100 nM; EC50 (MDA-MB-468): 1100 nM |
